What was measured:
[1] = biological target: T1, Protein HEXIM1 (Homo sapiens) (UniProt O94992); assay: Induction of HEXIM1 protein expression in human LNCAP cells at 500 uM after 24 hrs by Western blotting analysis relative to control; format: cell-based
T1 sequence (whole entry): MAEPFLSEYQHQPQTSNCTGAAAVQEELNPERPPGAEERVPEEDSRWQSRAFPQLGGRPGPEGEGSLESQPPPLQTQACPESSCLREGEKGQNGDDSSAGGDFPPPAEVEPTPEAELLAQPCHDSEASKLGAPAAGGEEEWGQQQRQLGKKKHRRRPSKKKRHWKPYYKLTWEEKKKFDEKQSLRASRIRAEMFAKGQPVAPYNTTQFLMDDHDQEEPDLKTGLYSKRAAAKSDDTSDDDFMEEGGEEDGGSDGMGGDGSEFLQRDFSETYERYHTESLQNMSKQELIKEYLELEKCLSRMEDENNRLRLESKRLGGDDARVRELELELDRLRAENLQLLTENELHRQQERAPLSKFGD
Procedure, shortened: (§1)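 LNCaP prostate cancer cells were treated for 24 h with vehicle, HMBA (5 mM; positive control) or analog at 500 μM, and selected analogs also at 100 μM. HEXIM1 was assessed by Western blot of cell extracts using a HEXIM1 antibody, with β-actin as loading control. Band intensities were quantified by densitometry. Representative of three independent experiments.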

[2] = Solubility of the compound in water; format: physicochemical
Procedure, shortened: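 Aqueous solubility was judged by the absence of precipitation in LNCaP cell culture medium at 100 μM.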

[3] = biological target: T1, Protein HEXIM1 (Homo sapiens); assay: Induction of HEXIM1 protein expression in human LNCAP cells at 100 uM after 24 hrs by Western blotting analysis relative to control; format: cell-based; procedure, shortened: as §1
[4] = biological target: T1, Protein HEXIM1 (Homo sapiens); assay: Induction of HEXIM1 protein expression in human LNCAP cells at 5 mM after 24 hrs by Western blotting analysis relative to control; format: cell-based
[5] = biological target: T1, Protein HEXIM1 (Homo sapiens); assay: Induction of HEXIM1 protein expression in human LNCAP cells at 1 mM after 24 hrs by Western blotting analysis relative to control; format: cell-based
[6] = biological target: T1, Protein HEXIM1 (Homo sapiens); assay: Induction of HEXIM1 protein expression in human LNCAP cells at 0.5 mM after 24 hrs by Western blotting analysis relative to control; format: cell-based; procedure, shortened: as §1
LNCaP = assay: Cytotoxicity against human LNCAP cells assessed as change in cell morphology at 500 uM; format: cell-based
[7] = biological target: T1, Protein HEXIM1 (Homo sapiens); assay: Induction of HEXIM1 protein expression in human LNCAP cells after 24 hrs by Western blotting analysis; format: cell-based
[8] = biological target: T1, Protein HEXIM1 (Homo sapiens); assay: Induction of HEXIM1 protein expression in human LNCAP cells at 0.05 mM after 24 hrs by Western blotting analysis relative to control; format: cell-based
[9] = biological target: T1, Protein HEXIM1 (Homo sapiens); assay: Induction of HEXIM1 protein expression in human LNCAP cells at 0.1 mM after 24 hrs by Western blotting analysis relative to control; format: cell-based

Structure (SMILES)	fold change (FC) [1]	solubility [2] [µM]	fold change (FC) [3]	other results
CC(=O)NC1CCC(NC(C)=O)CC1 (configuration not stated)	1.88	> 100	0.06	–
CC(=O)N(C)CCCN(C)C(C)=O	0.44	–	–	–
CN(C1CCC(N(C)S(C)(=O)=O)CC1)S(C)(=O)=O (configuration not stated)	1.27	> 100	1.22	–
CC(=O)N(C)CCCCCN(C)C(C)=O	0.05	–	–	–
CN(CCCCCCN(C)S(C)(=O)=O)S(C)(=O)=O	0.97	> 100	1.55	–
CN(CCCCCN(C)S(C)(=O)=O)S(C)(=O)=O	0.05	–	–	–
CC(=O)NCCCCCCNC(C)=O	–	–	–	fold change (FC) [4]: 2.21; fold change (FC) [5]: 23.6; fold change (FC) [6]: 8.15
CC(=O)NCCCCCCNC(=O)Oc1ccc(-c2ccccc2)cc1	1.07	> 100	0.61	–
CC(=O)N(C)C1CCC(N(C)C(C)=O)CC1 (configuration not stated)	3.09	> 100	0.43	–
CC(=O)NCCCCCCNC(=O)c1ccc(Cl)c([N+](=O)[O-])c1	0.08	–	–	–
CC(=O)NCC1CCC(CNC(C)=O)CC1 (configuration not stated)	2.14	–	–	Activity (LNCaP): Toxic
CC(=O)N(C)CCCCCCN(C)C(C)=O	0.25	–	–	–
CCC(=O)NCCCCCCNC(=O)CC	4.45	> 100	1.34	Activity [7]: Dose-dependent effect
CC(=O)NCCCCCNC(C)=O	0.12	–	–	–
COc1ccc(C(=O)NCCCCCCNC(C)=O)cc1	1.93	–	–	Activity (LNCaP): Toxic
CC(=O)N(C)CC1CCC(CN(C)C(C)=O)CC1 (configuration not stated)	1.38	–	–	–
O=C(NCCCCCCNC(=O)c1ccccc1)c1ccccc1	0.46	–	–	–
CC(=O)NCCCNC(C)=O	0.68	–	–	–
CCCC(=O)NCCCCCCNC(=O)CCC	4.89	> 100	1.23	Activity [7]: Dose-dependent effect

Further lines, with some results ahead:

fold change (FC) [1]	solubility [2] [µM]	fold change (FC) [3]	Structure (SMILES)	other results
1.39	> 100	2	CN(Cc1ccc(CN(C)S(C)(=O)=O)cc1)S(C)(=O)=O	–
0.22	–	–	CS(=O)(=O)NCCCCCNS(C)(=O)=O	–
2.2	> 100	3.8	CC(=O)N(C)Cc1ccc(CN(C)C(C)=O)cc1	–
4.45	> 100	0.21	CS(=O)(=O)NCCCNS(C)(=O)=O	–
0.31	–	–	CS(=O)(=O)NCCCCCCNS(C)(=O)=O	–
0.4	–	–	CC(=O)NCc1ccc(CNC(C)=O)cc1	–
2.86	> 100	0.67	CN(CCCN(C)S(C)(=O)=O)S(C)(=O)=O	–
1.24	–	–	CS(=O)(=O)NCC1CCC(CNS(C)(=O)=O)CC1 (configuration not stated)	–
0.16	–	–	CS(=O)(=O)NCc1ccc(CNS(C)(=O)=O)cc1	–
0.67	–	–	CS(=O)(=O)NC1CCC(NS(C)(=O)=O)CC1 (configuration not stated)	–
3.09	> 100	0.41	CN(CC1CCC(CN(C)S(C)(=O)=O)CC1)S(C)(=O)=O (configuration not stated)	–
2.8	> 100	1.16	COc1ccc(CC(=O)NCCCCCCNC(C)=O)cc1	fold change (FC) [8]: 1.72; fold change (FC) [9]: 12.6; fold change (FC) [6]: 26.6; Activity [7]: Dose-dependent effect

Source: ChEMBL document CHEMBL3120124, “Lead optimization of HMBA to develop potent HEXIM1 inducers” (Bioorg Med Chem Lett, 2014)
